{"source": "ChEMBL document CHEMBL4270554", "about": "“Discovery of the cancer cell selective dual acting anti-cancer agent (Z)-2-(1H-indol-3-yl)-3-(isoquinolin-5-yl)acrylonitrile (A131)” (Eur J Med Chem, 2018)", "key": {"NUGC-3": {"system": "NUGC-3", "test": "Antiproliferative activity against human NUGC3 cells after 72 hrs by MTT assay", "assay_type": "functional", "settings": "NUGC-3, 72 h", "in_short": "(§1)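 Cells cultured at 37 °C, 5% CO₂ in medium with 10% FBS and penicillin/streptomycin, used within 12-20 passages. Seeded at 2.5×10^3 cells/well for 24 h, then compound added from DMSO stocks at 200-fold final concentration (final DMSO 0.5% v/v). After 72 h, 0.5 mg/mL MTT for 3 h, formazan dissolved in DMSO, A570 read. IC50 from sigmoidal fit; three independent determinations.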"}, "[1]": {"test": "Antiproliferative activity against human AC10 cells at 50 uM after 72 hrs by MTT assay", "assay_type": "cell-based"}, "Salmonella typhimurium": {"system": "Salmonella typhimurium", "test": "Genotoxicity in Salmonella typhimurium TA98 after 48 hrs in presence of S9 fraction by Ames test", "assay_type": "toxicity, organism-based", "settings": "salmonella enterica subsp. enterica serovar typhimurium, s9, 48 h"}, "[2]": {"test": "Antiproliferative activity against human SNU216 cells after 72 hrs by MTT assay", "assay_type": "functional", "settings": "SNU-216, 72 h", "in_short": "as §1"}, "Huh-7": {"system": "Huh-7", "test": "Antiproliferative activity against human HuH7 cells after 72 hrs by MTT assay", "assay_type": "functional", "settings": "Huh-7, 72 h", "in_short": "as §1"}, "HeLa [3]": {"system": "HeLa", "test": "Induction of autophagy in human HeLa cells assessed as increase in LC3-2 to LC3-1 ratio at 5 uM after 6 hrs by immunoblot analysis relative to control", "assay_type": "functional", "in_short": "(§2)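 HeLa cells were exposed for 6 h to the compound at 0.625, 1.25, 2.5, 5 or 10 µM, or to DMSO. Cells were lysed in 1% Triton buffer (pH 8.0) with protease and phosphatase inhibitors. Lysates were resolved by 14% SDS-PAGE and immunoblotted for LC3, with β-actin probed. The LC3-II/LC3-I band-intensity ratio was expressed relative to the DMSO control.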"}, "hTERT-BJ": {"system": "hTERT-BJ", "test": "Inhibition of mitotic progression in human hTERT-BJ cells transformed with hTert, small t, shRNAs against p53 and pRb and H-RasV12-ER assessed as increase in phosphorylated histone H3 (Ser10) level at 5 uM after 24 hrs by immunoblot analysis relative to control", "assay_type": "functional", "in_short": "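Fully transformed BJ fibroblasts (hTert, small t, shRNAs to p53 and pRb, H-RasV12-ER) treated 24 h at 5 μM. Immunoblot protocol as for HeLa. pH3 (Ser10) band intensity expressed as fold of DMSO control; under 2-fold counted as insignificant.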"}, "[4]": {"test": "Antiproliferative activity against human NCC59 cells after 72 hrs by MTT assay", "assay_type": "functional", "in_short": "as §1"}, "HeLa [5]": {"system": "HeLa", "test": "Induction of autophagy in human HeLa cells assessed as increase in LC3-2 to LC3-1 ratio at 0.625 uM after 6 hrs by immunoblot analysis relative to control", "assay_type": "functional", "in_short": "as §2"}, "[6]": {"test": "Antiproliferative activity against human IMR90 cells after 72 hrs by MTT assay", "assay_type": "cell-based", "settings": "IMR-90 cells", "in_short": "as §1"}, "HCT-15": {"system": "HCT-15", "test": "Antiproliferative activity against human HCT15 cells after 72 hrs by MTT assay", "assay_type": "functional", "settings": "HCT-15, 72 h", "in_short": "as §1"}, "IM95": {"system": "IM95", "test": "Antiproliferative activity against human IM95 cells after 72 hrs by MTT assay", "assay_type": "functional", "settings": "IM95, 72 h", "in_short": "as §1"}, "TAMH": {"system": "TAMH", "test": "Antiproliferative activity against mouse TAMH cells at 50 uM after 72 hrs by MTT assay", "assay_type": "cell-based"}, "[7]": {"test": "Intrinsic clearance in pooled female rat liver microsomes assessed per mg protein at 3 uM preincubated for 5 mins followed by NADPH addition measured after 45 mins by LC-MS/MS method", "assay_type": "ADME, microsome", "settings": "read-out: CLH", "in_short": "(§3)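 Pooled female or male rat liver microsomes (0.3 mg protein/mL) with substrate at final 3 μM in 0.1 M phosphate pH 7.4. Pre-incubated 5 min at 37 °C, then started with NADPH (final 1 mM). Sampled at 0–45 min in triplicate, quenched with cold acetonitrile plus internal standard. Parent measured by LC-MS/MS. Midazolam as positive control; no-NADPH negative control.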"}, "[8]": {"test": "Antiproliferative activity against human BJ cells after 72 hrs by MTT assay", "assay_type": "cell-based", "in_short": "as §1"}, "HeLa [9]": {"system": "HeLa", "test": "Induction of autophagy in human HeLa cells assessed as increase in LC3-2 to LC3-1 ratio at 10 uM after 6 hrs by immunoblot analysis relative to control", "assay_type": "functional", "in_short": "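HeLa cells exposed 6 h to test agent (0.625–10 μM series) or chloroquine (1.25–100 μM series) vs DMSO; lysed in 1% Triton buffer (25 mM Tris pH 8.0, 150 mM NaCl, DTT, protease/phosphatase inhibitors), 14% SDS-PAGE, immunoblot with anti-LC3, anti-pH3(Ser10), β-actin loading. LC3-II/LC3-I band intensity ratio expressed relative to DMSO control.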"}, "HeLa [10]": {"system": "HeLa", "test": "Inhibition of colony formation in human HeLa cells at 0.6 uM after 7 days by plate colony counting method relative to control", "assay_type": "functional", "settings": "168 h", "in_short": "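Anchorage-independent growth: HeLa cells (1×10^4 per well) in 0.4% soft agar layered over 1% agar. Compound added at final 0.15, 0.3, 0.6, 1.25, 2.5 and 5 μM. HeLa colonies counted.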"}, "BJ": {"system": "BJ", "test": "Cell cycle arrest in human BJ cells assessed as accumulation at sub-G1 phase at 5 uM after 48 hrs", "assay_type": "cell-based", "in_short": "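Isogenic normal and fully transformed BJ fibroblasts (hTert, small t, shRNAs to p53 and pRb, H-RasV12-ER) exposed to 5 μM for 48 h. Percentage of cells in sub-G1 phase determined as a cell death measure.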"}, "U2OS": {"system": "U2OS", "test": "Antiproliferative activity against human U2OS cells after 72 hrs by MTT assay", "assay_type": "functional", "in_short": "as §1"}, "[11]": {"test": "Intrinsic clearance in pooled male rat liver microsomes assessed per mg protein at 3 uM preincubated for 5 mins followed by NADPH addition measured after 45 mins by LC-MS/MS method", "assay_type": "ADME, microsome", "settings": "read-out: CLH", "in_short": "as §3"}, "[12]": {"test": "Antiproliferative activity against human Ist1 cells after 72 hrs by MTT assay", "assay_type": "functional", "in_short": "as §1"}, "[13]": {"test": "Antiproliferative activity against human NCC24 cells after 72 hrs by MTT assay", "assay_type": "functional", "in_short": "as §1"}, "HGC-27": {"system": "HGC-27", "test": "Antiproliferative activity against human HGC27 cells after 72 hrs by MTT assay", "assay_type": "functional", "settings": "HGC-27, 72 h", "in_short": "as §1"}, "A549": {"system": "A549", "test": "Antiproliferative activity against human A549 cells after 72 hrs by MTT assay", "assay_type": "functional", "settings": "A549, 72 h", "in_short": "as §1"}, "MDA-MB-231": {"system": "MDA-MB-231", "test": "Antiproliferative activity against human MDA-MB-231 cells after 72 hrs by MTT assay", "assay_type": "functional", "settings": "MDA-MB-231, 72 h", "in_short": "as §1"}, "[14]": {"test": "Selectivity index, ratio of IC50 for human BJ cells to IC50 for human BJ cells transformed with hTert, small t, shRNAs against p53 and pRb and H-RasV12-ER", "assay_type": "functional", "in_short": "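Normal BJ fibroblasts and transformed BJ fibroblasts were grown at 37 °C in 5% CO₂ with 10% FBS, seeded at 2.5×10^3 cells/well for 24 h, then treated for 72 h at 0.5% v/v final DMSO. MTT at 0.5 mg/mL was added for 3 h, formazan was dissolved in DMSO and absorbance read at 570 nm. IC50 came from sigmoidal fits of three independent determinations. The index is normal-cell IC50 over transformed-cell IC50.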"}, "HCT-116": {"system": "HCT-116", "test": "Antiproliferative activity against human HCT116 cells after 72 hrs by MTT assay", "assay_type": "functional", "settings": "HCT-116, 72 h", "in_short": "as §1"}}, "data": [{"compound": "N#C/C(=C\\c1cccc2cnccc12)c1c[nH]c2ccccc12", "values": [{"measurement": "GI50", "setting": "NUGC-3", "value": 1, "unit": "µM"}, {"measurement": "Activity", "setting": "[1]", "value": 77.6, "unit": "%"}, {"measurement": "Activity", "setting": "Salmonella typhimurium", "value": "Non-Toxic"}, {"measurement": "GI50", "setting": "[2]", "value": 1.9, "unit": "µM"}, {"measurement": "GI50", "setting": "Huh-7", "value": 1.2, "unit": "µM"}, {"measurement": "fold change (FC)", "setting": "HeLa [3]", "value": 4.3}, {"measurement": "fold change (FC)", "setting": "hTERT-BJ", "value": 7.3}, {"measurement": "GI50", "setting": "[4]", "value": 0.9, "unit": "µM"}, {"measurement": "fold change (FC)", "setting": "HeLa [5]", "value": 1}, {"measurement": "GI50 at 72 h", "setting": "[6]", "value": 5.8, "unit": "µM"}, {"measurement": "GI50", "setting": "HCT-15", "value": 0.5, "unit": "µM"}, {"measurement": "GI50", "setting": "IM95", "value": 1, "unit": "µM"}, {"measurement": "Activity", "setting": "TAMH", "value": 57.3, "unit": "%"}, {"measurement": "microsomal CLint at 3 µM", "setting": "[7]", "value": 59, "unit": "µL/min/mg"}, {"measurement": "GI50 at 72 h", "setting": "[8]", "value": 8.1, "unit": "µM"}, {"measurement": "fold change (FC)", "setting": "HeLa [9]", "value": 4.3}, {"measurement": "inhibition at 0.6 µM", "setting": "HeLa [10]", "value": 50, "unit": "%"}, {"measurement": "Activity", "setting": "BJ", "value": "Non-Toxic"}, {"measurement": "GI50", "setting": "U2OS", "value": 1.5, "unit": "µM"}, {"measurement": "microsomal CLint at 3 µM", "setting": "[11]", "value": 299, "unit": "µL/min/mg"}, {"measurement": "GI50", "setting": "[12]", "value": 2.2, "unit": "µM"}, {"measurement": "GI50", "setting": "[13]", "value": 1.2, "unit": "µM"}, {"measurement": "GI50", "setting": "HGC-27", "value": 1.2, "unit": "µM"}, {"measurement": "GI50", "setting": "A549", "value": 2, "unit": "µM"}, {"measurement": "GI50", "setting": "MDA-MB-231", "value": 1.1, "unit": "µM"}, {"measurement": "Ratio IC50", "setting": "[14]", "value": 8.5}, {"measurement": "GI50", "setting": "HCT-116", "value": 1.8, "unit": "µM"}]}]}
